Test results from ChEMBL document CHEMBL3407335, “SAR-guided development and characterization of a potent antitumor compound toward B-cell neoplasms with no detectable cytotoxicity toward healthy cells” (J Med Chem, 2015).
pIC50: −log10 of the molar value.

Columns and labels:
[1] = system: K562; experiment: Cytotoxicity against human K562 cells after 24 hrs by MTT assay; type: functional, cell-based; conditions: K562, 24 h
[2] = system: Jurkat; experiment: Cytotoxicity against human Jurkat cells after 24 hrs by MTT assay; type: functional, cell-based
[3] = Cytotoxicity against human MEC1 cells after 48 hrs by CellTitre-Blue assay; type: functional, cell-based; conditions: MEC1, 48 h
In short: (§1)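 Screening used phenol red-free RPMI 1640 + L-glutamine with 10% FBS and 1% PenStrep. Exposure was 48 h in triplicate, with CellTiter-Blue read-out. IC50 came from at least two independent experiments, each in triplicate.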

[4] = Cytotoxicity against human U2940 cells after 48 hrs by CellTitre-Blue assay; type: functional, cell-based; conditions: U-2940, 48 h; in short: as §1
[5] = Cytotoxicity against human OCI-LY7 cells after 48 hrs by CellTitre-Blue assay; type: functional, cell-based; conditions: OCI-Ly7, 48 h
In short: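 OCI-LY7 assays were run in IMDM + GlutaMAX with 25 mM HEPES, phenol red, 20% FBS and 1% PenStrep. […] Viability was read by CellTiter-Blue. IC50 came from at least two independent experiments, each with three replicates.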

[6] = Cytotoxicity against mouse M210B4 cells after 48 hrs by CellTitre-Blue assay; type: cell-based; conditions: M210B4, 48 h
In short: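 Murine bone marrow fibroblasts served as the non-malignant counter-screen. Compound was tested at six levels (0.1, 1, 5, 10, 50, 100 μM) for 48 h. Viability was read by CellTiter-Blue. IC50 came from at least two independent experiments with three replicates each.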

[7] = Cytotoxicity against human HL60 cells after 48 hrs by CellTitre-Blue assay; type: functional, cell-based; conditions: HL-60, 48 h
In short: (§2)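 Cell lines in phenol red-free RPMI 1640 with L-glutamine, 10% FBS and 1% penicillin/streptomycin. Cells exposed in triplicate to increasing compound concentrations for 48 h at 37 °C. CellTiter-Blue read-out, normalized to vehicle-only cells. IC50 from two independent experiments.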

[8] = Cytotoxicity against human SU-DHL6 cells after 48 hrs by CellTitre-Blue assay; type: functional, cell-based; conditions: SU-DHL-6, 48 h; in short: as §2
[9] = Cytotoxicity against human SUDHL9 cells after 48 hrs by CellTitre-Blue assay; type: functional, cell-based; conditions: SUDHL9, 48 h; in short: as §2
[10] = system: PBMC; experiment: Cytotoxicity against patient PBMC after 48 hrs by CellTitre-Blue assay; type: cell-based; conditions: Homo sapiens
In short: (§3)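 Cryopreserved PBMC (CLL patients N = 15; healthy donors N = 4) thawed and cultured overnight in phenol red-free RPMI 1640 with L-glutamine and 20% FBS. Suspension culture at 300 000 cells per well with increasing compound concentrations for 48 h, in triplicate. CellTiter-Blue viability normalized to vehicle; IC50 fitted from the mean values of all samples.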

[11] = system: PBMC; experiment: Cytotoxicity against healthy human PBMC after 48 hrs by CellTitre-Blue assay; type: cell-based; in short: as §3
[12] = system: PBMC; experiment: Cytotoxicity against patient PBMC after 48 hrs by CellTitre-Blue assay in presenc of mouse M210B4 cells; type: cell-based; conditions: Homo sapiens
In short: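 M2-10B4 mouse fibroblasts were seeded and left overnight to form a confluent layer. Medium was then replaced by 3 million PBMC from CLL patients (N = 9), which had been thawed and held overnight, in RPMI with 20% FBS. Cocultures were exposed to increasing compound concentrations for 48 h, in triplicate. CellTiter-Blue viability normalized to vehicle; IC50 from mean values of all samples.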

[13] = system: CCRF-CEM; experiment: Cytotoxicity against human CCRF-CEM cells assessed as reduction in cell viability at <1 uM after 48 hrs by CellTitre-Blue assay; type: functional
In short: (§4)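 Cell lines were maintained in RPMI 1640 + GlutaMAX with 10% FBS and 1% penicillin/streptomycin at 37 °C under 5% CO2. For the assay, cells went into phenol red-free RPMI 1640 + L-glutamine with 10% FBS and 1% PenStrep. They were incubated in triplicate with increasing compound concentrations for 48 h. Viability was read by CellTiter-Blue, normalized to vehicle-only cells, and reported as mean plus SD.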

[14] = system: Jurkat; experiment: Cytotoxicity against human Jurkat cells assessed as reduction in cell viability at <1 uM after 48 hrs by CellTitre-Blue assay; type: functional; in short: as §4
[15] = Cytotoxicity against human HL60 cells assessed as reduction in cell viability at <1 uM after 48 hrs by CellTitre-Blue assay; type: functional, HL-60; in short: as §4
[16] = system: K562; experiment: Cytotoxicity against human K562 cells assessed as reduction in cell viability at <1 uM after 48 hrs by CellTitre-Blue assay; type: functional; in short: as §4
[17] = system: CCRF-CEM; experiment: Cytotoxicity against human CCRF-CEM cells after 48 hrs by CellTitre-Blue assay; type: functional, cell-based; in short: as §2
[18] = system: Jurkat; experiment: Cytotoxicity against human Jurkat cells after 48 hrs by CellTitre-Blue assay; type: functional, cell-based; in short: as §2

Row | SMILES | pIC50 [3] | pIC50 [4] | pIC50 [5] | pIC50 [6] | further results
1 | CCOc1ccccc1C(=O)/C=C/c1ccc2ccccc2c1 | 7.22 | 5.62 | 7.22 | 5.11 | pIC50 [1]: 4.40; pIC50 [2]: 4.68
2 | COc1ccccc1C(=O)/C=C/c1ccc2ccccc2c1 | 6.37 | 5.39 | 6.34 | 4.38 | –
3 | CCCOc1ccccc1C(=O)/C=C/c1ccc2ccccc2c1 | 6.89 | 5.28 | 7.00 | < 4.00 | –
4 | CCCCOc1ccccc1C(=O)/C=C/c1ccc2ccccc2c1 | 6.15 | 5.28 | 6.92 | < 4.00 | –
5 | CC(C)Oc1ccccc1C(=O)/C=C/c1ccc2ccccc2c1 | 5.92 | 4.96 | 6.82 | < 4.00 | –
6 | Cc1ccccc1C(=O)/C=C/c1ccc2ccccc2c1 | 5.19 | 5.00 | 5.31 | 4.14 | –
7 | CCOc1ccccc1C(=O)/C=C/c1ccc2cc(OC)ccc2c1 | 5.14 | 4.60 | 6.00 | < 4.00 | –
8 | C=Cc1cccc(/C=C/C(=O)c2ccccc2OCC)c1 | 6.70 | 5.60 | 6.30 | < 4.00 | –
9 | CCOc1ccccc1C(=O)/C=C/c1ccc2c(c1)OCO2 | 5.96 | 5.02 | 6.89 | < 4.00 | –
10 | CCOc1ccccc1C(=O)/C=C/c1cccc2ccccc12 | 5.72 | 5.13 | 5.82 | 4.77 | –
11 | CCOc1ccccc1C(=O)/C=C/c1c2ccccc2cc2ccccc12 | < 4.00 | < 4.00 | < 4.00 | – | –
12 | CCOc1ccccc1C(=O)/C=C/c1cc2ccccc2c2ccccc12 | 5.80 | 4.40 | 6.17 | < 4.00 | –
13 | CCOc1ccccc1C(=O)/C=C/c1ccc2sccc2c1 | 6.47 | 5.04 | 6.47 | 4.68 | –
14 | CCOc1ccccc1C(=O)/C=C/c1csc2ccccc12 | 6.77 | 6.07 | 7.00 | 5.09 | –
15 | CCOc1ccccc1C(=O)/C=C/c1cc2ccccc2[nH]1 | 7.66 | 5.54 | 7.28 | 4.72 | pIC50 [7]: 7.80; pIC50 [8]: 7.25; pIC50 [9]: 7.51; pIC50 [10]: 5.92; pIC50 [11]: 4.85; pIC50 [12]: 6.17; Activity [13]: <30%; Activity [14]: <30%; Activity [15]: <30%; Activity [16]: 60%; pIC50 [17]: 7.49; pIC50 [18]: 7.42
16 | CCOc1cccc(C(=O)/C=C/c2ccc3ccccc3c2)c1 | 5.54 | 4.80 | 5.74 | – | –
17 | CCOc1cccc(C(=O)/C=C/c2csc3ccccc23)c1 | 5.66 | 5.12 | 5.77 | – | –
18 | CCOc1ccc(C(=O)/C=C/c2csc3ccccc23)cc1 | 5.12 | 4.82 | 5.32 | – | –
19 | CCOc1cccc(C(=O)/C=C/c2cc3ccccc3[nH]2)c1 | 5.48 | – | 5.32 | – | –
20 | CCOc1ccc(C(=O)/C=C/c2cc3ccccc3[nH]2)cc1 | < 4.00 | – | 4.60 | – | –
21 | Nc1nc(F)nc2c1ncn2[C@@H]1O[C@H](CO)[C@@H](O)[C@@H]1O [FLUDARABINE] | – | – | – | – | pIC50 [10]: 5.72; pIC50 [11]: 4.85; pIC50 [12]: 5.00
